In PubChem BioAssay AID624466 (The Scripps Research Institute Molecular Screening Center, 2012):
The campaign covered roughly 360,000 compounds. About 5,400 (1.5%) were called active. Many of the other results were omitted from the sample, so actives are more common in it than they were. Values without a mark were called inactive.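 Rule for the calls: active = inhibition above a per-plate cutoff, the mean inhibition of test compounds on that plate plus 3 SD (cut at about 49% in these data); inactive = the rest.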

Each compound was assayed against Trace amine-associated receptor 1 (Homo sapiens) (UniProt Q96RJ0) (assay: human TAAR1 antagonists, primary screen, Fluo-8 calcium fluorescence, CHO RD-HGA16 cells (AID 624466;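 note: 0% = DMSO plus EC80 beta-PEA response and 100% = DMSO alone without agonist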)). Details: CHO RD-HGA16 TAAR1, Fluo-8 calcium fluorescence, antagonist; at 3 µM; active compounds read high.
Chain of Trace amine-associated receptor 1 (Homo sapiens) (Q96RJ0 whole entry, looked up): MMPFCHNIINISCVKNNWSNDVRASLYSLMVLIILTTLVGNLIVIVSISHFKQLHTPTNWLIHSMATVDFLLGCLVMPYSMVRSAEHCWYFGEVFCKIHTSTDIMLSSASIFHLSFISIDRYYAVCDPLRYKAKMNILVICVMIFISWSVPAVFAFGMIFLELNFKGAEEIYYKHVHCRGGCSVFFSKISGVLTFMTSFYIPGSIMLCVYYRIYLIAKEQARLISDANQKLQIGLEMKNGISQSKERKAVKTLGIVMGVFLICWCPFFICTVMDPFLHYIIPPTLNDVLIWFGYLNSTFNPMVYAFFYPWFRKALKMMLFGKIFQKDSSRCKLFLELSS
Procedure, shortened: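 System: CHO RD-HGA16 cells bearing hTAAR1. Reagent: EC80 β-phenethylamine stimulus. Schedule: seeding 17-24 h prior, 75-min 37 °C, 30-min RT dye loading. Signal: Fluo-8 intracellular calcium dye fluorescence, real-time kinetic reads. Read-out: % inhibition from peak post-agonist over basal fluorescence ratio. Benchmarks: vehicle wells and EC80 agonist wells. Replicates: n of 1.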
`COc1ccc(OC)c2[nH]c(=O)c(CCNC(=O)C(=O)c3c[nH]c4ccccc34)cc12` was tested, and the inhibition was 64.7% (active). With `CN(C)S(=O)(=O)c1ccc(C(=O)NCCN=C2NS(=O)(=O)c3ccccc32)cc1` the inhibition was -8.85%. Compound `CC(C)(C)C(=O)Nc1ccc(C(=O)N/N=C/c2ccccc2OC(=O)c2ccc(Cl)cc2Cl)cc1` has an inhibition of 26.4%. `CCN1CCc2c(C#N)c(NCc3ccccc3)nc(NCCO)c2C1` was tested, and the inhibition was 106% (active). With `CC1Cc2[nH][nH]c(=O)c2C(C2CCCC2)O1` (configuration not stated) the inhibition was 2.81%. In the case of `C[C@H](O)[C@@H]1C(=O)N2CCc3c([nH]c4ccccc34)[C@@H]2C[C@@H]1N(C)C(=O)Nc1ccc(F)cc1`, the inhibition is reported as -21.1%. In the case of `CCOc1ccccc1NC(=S)NC(=O)CCc1ccccc1`, the inhibition is reported as -0.27%. Compound `Cc1ccccc1NC(=O)Cc1nc(COC(=O)CNC(=O)c2ccc(Cl)cc2Cl)cs1` has an inhibition of -26.5%. `O=C(N[C@H](C(=O)N1CCC[C@H]1C(=O)NCCc1ccccc1Cl)c1ccccc1)c1ccccc1` was tested, and the inhibition was 56.7% (active). `COc1ccc(CCNC(=O)c2nnc(CS(=O)(=O)c3ccccc3)o2)cc1OC` showed an inhibition of -2.06%. For `CC(C)OCCCNc1ncnc2c1[nH]c1ccc(F)cc12`, the inhibition was 51.5% (active). Compound `CSCCC(NC(=O)COc1ccccc1)C(=O)Nc1ccc(C)cc1` (configuration not stated) has an inhibition of -10.3%. With `COC(=O)C1=C(C)N(Cc2ccc(C(F)(F)F)cc2)C(=NCc2ccccc2)NC1c1ccccc1C(F)(F)F` (configuration not stated) the inhibition was -9.36%. `O=C(CC[C@H]1O[C@@H](n2ccc(=O)[nH]c2=O)[C@H](O)[C@@H]1O)N[C@H](Cc1ccccc1)C(=O)NCCCN1CCCC1=O` showed an inhibition of -13.5%. With `CCN(CC(=O)Nc1ccc(NC(C)=O)cc1)C(=O)CSC(=S)N1CCCC1` the inhibition was 14.2%. With `Cc1cc(OCc2ccc(C(=O)Nc3ccc(C(=O)O)cc3)o2)ccc1Cl` the inhibition was 50.2% (active). `CC1(C)CC(=O)C2=C(C1)Nc1cc(C(=O)c3ccccc3)ccc1NC2c1ccccn1` (configuration not stated) was tested, and the inhibition was -12.4%. `COc1ccc(CNC(=O)C2(CC3CC(c4ccccc4)=NO3)CCN(C(=O)c3cccc(O)c3)CC2)cc1` (configuration not stated) gave an inhibition of 33.5%. In the case of `O=C(Nc1ccccc1N1CCOCC1)c1ccc(OCc2cscn2)cc1`, the inhibition is reported as 29.3%. `CN(Cc1ccccc1)C(=O)COC(=O)c1ccccc1Nc1ccccc1` gave an inhibition of 22.9%. Work on `CCOc1ccc(NS(=O)(=O)c2cc(C)c(C)cc2C)cc1` yielded an inhibition of 18.6%. Compound `COC(=O)[C@]12C[C@H](CC(=O)NCCC(C)C)C(=O)N(CCc3ccc(OC)c(OC)c3)C1=C[C@H](C(C)(C)C)O[C@@H]2C` has an inhibition of -15.9%.
